Experimental data published in ChEMBL document CHEMBL1136923, “Highly potent, orally available anti-inflammatory broad-spectrum chemokine inhibitors” (J Med Chem, 2009).

Experiments:
[1] = target: C-C chemokine receptor type 2 (Homo sapiens) (UniProt P41597); experiment: Antagonist activity at CCR2 in human THP1 cells assessed as inhibition of CCL2-induced chemotaxis at 10 nM after 2 hrs by microtiter format trans-well migration assay; assay type: functional, cell-based; settings: THP-1
How it was run: (§1)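 Microtiter trans-well migration assay in Gey's balanced salt solution with 1 mg/mL endotoxin-free BSA, no fetal calf serum. Migration ran 2 h at 37 °C. Compounds dissolved in DMSO and added to both top and bottom compartments, final DMSO 1%.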

[2] = test system: THP-1; experiment: Toxicity in human THP1 cells assessed as change in cell size at 1000 nM by forward scatter flow cytometry relative to control; assay type: cell-based; settings: thp-1, 1 µM
[3] = target: C-C chemokine receptor type 5 (Homo sapiens) (UniProt P51681); experiment: Antagonist activity at CCR5 in human THP1 cells assessed as inhibition of CCL5-induced chemotaxis at 1000 nM after 2 hrs by microtiter format trans-well migration assay; assay type: functional, cell-based; settings: THP-1; how it was run: as §1
C-C chemokine receptor type 5 (Homo sapiens), sequence (P51681 whole entry, looked up): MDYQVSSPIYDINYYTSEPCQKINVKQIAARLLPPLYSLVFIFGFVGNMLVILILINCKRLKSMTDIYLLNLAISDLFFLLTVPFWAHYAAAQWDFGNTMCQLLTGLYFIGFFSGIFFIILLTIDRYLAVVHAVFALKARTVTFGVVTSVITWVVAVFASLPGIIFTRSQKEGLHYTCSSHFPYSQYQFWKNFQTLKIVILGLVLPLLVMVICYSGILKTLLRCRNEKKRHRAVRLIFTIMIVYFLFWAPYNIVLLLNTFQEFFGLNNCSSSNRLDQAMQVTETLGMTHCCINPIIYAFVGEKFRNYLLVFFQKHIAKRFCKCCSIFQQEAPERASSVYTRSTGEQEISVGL

[4] = test system: THP-1; experiment: Toxicity in human THP1 cells assessed as change in cell size at 0.1 nM by forward scatter flow cytometry relative to control; assay type: cell-based; settings: thp-1, 0.0001 µM
[5] = test system: Mus musculus; experiment: Antiinflammatory activity in mouse assessed as inhibition of LPS-induced TNFalpha upregulation at 0.0075 mg, sc measured 2 hrs after LPS challenge; assay type: functional
How it was run: (§2)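 Murine sublethal endotoxemia: LPS given intraperitoneally, with serum TNF-α measured 2 h after the LPS injection as the end point. Compound was given subcutaneously or orally. Vehicle was 0.6% DMSO and 1% carboxymethylcellulose (final concentrations) in sterile water. Effect is reported as % relative to control.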

[6] = target: C-C chemokine receptor type 5 (Homo sapiens) (UniProt P51681); experiment: Antagonist activity at CCR5 in human THP1 cells assessed as inhibition of CCL5-induced chemotaxis at 1 nM after 2 hrs by microtiter format trans-well migration assay; assay type: functional, cell-based; settings: THP-1; how it was run: as §1
[7] = test system: Mus musculus; experiment: Antiinflammatory activity in mouse assessed as inhibition of LPS-induced TNFalpha upregulation at 0.075 mg, sc measured 2 hrs after LPS challenge; assay type: functional; how it was run: as §2
[8] = test system: Mus musculus; experiment: Antiinflammatory activity in mouse assessed as inhibition of LPS-induced TNFalpha upregulation at 0.25 mg, sc measured 2 hrs after LPS challenge; assay type: functional; how it was run: as §2
[9] = AUC (0 to t) in Sprague-Dawley rat at 1 mg/kg, iv administered as single dose; assay type: ADME, organism-based, Plasma; design: dose 1 mg/kg, route intravenous; settings: Sprague-Dawley, plasma
How it was run: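 Male Sprague-Dawley rats, three per compound per route, single dose. IV vehicle 5% DMSO in 0.9% saline; oral gavage vehicle 1% carboxymethylcellulose in 0.9% saline; fed ad libitum. Plasma taken 5–480 min post-dose, extracted with 0.1% formic acid in acetonitrile, quantified by LC/MS/MS (positive mode). AUC(0–t) by linear/log trapezoidal rule; IV curve back-extrapolated assuming initial volume 0.26 L/kg.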

[10] = Antagonist activity at Interleukin-8 receptor in human PMNC assessed as inhibition of CXCL8-induced chemotaxis at 1 nM after 2 hrs by microtiter format trans-well migration assay; assay type: functional; how it was run: as §1
[11] = target: T1, C-C chemokine receptor type 1 (Homo sapiens) (UniProt P32246); experiment: Antagonist activity at CCR1 in human THP1 cells assessed as inhibition of CCL3-induced chemotaxis at 1 nM after 2 hrs by microtiter format trans-well migration assay; assay type: functional, cell-based; settings: THP-1; how it was run: as §1
T1 sequence (whole entry): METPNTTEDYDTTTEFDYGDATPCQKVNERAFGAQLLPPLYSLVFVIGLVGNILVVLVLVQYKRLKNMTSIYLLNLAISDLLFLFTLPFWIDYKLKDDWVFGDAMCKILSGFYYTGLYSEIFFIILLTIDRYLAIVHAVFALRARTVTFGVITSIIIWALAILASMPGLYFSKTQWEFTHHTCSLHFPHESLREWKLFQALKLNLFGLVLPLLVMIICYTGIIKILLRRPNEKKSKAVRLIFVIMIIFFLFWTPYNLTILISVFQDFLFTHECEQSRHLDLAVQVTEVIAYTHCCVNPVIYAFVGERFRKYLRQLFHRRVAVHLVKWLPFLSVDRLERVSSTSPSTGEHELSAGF

[12] = target: C-C chemokine receptor type 5 (Homo sapiens) (UniProt P51681); experiment: Antagonist activity at CCR5 in human THP1 cells assessed as inhibition of CCL5-induced chemotaxis after 2 hrs by microtiter format trans-well migration assay; assay type: functional, cell-based; settings: THP-1; how it was run: as §1
[13] = Half life in Sprague-Dawley rat at 1 mg/kg, iv administered as single dose; assay type: ADME, organism-based; design: dose 1 mg/kg, route intravenous; settings: in vivo
How it was run: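 Male Sprague-Dawley rats, three per compound, receive a single intravenous dose in 5% DMSO in 0.9% saline. Food and water are given ad libitum. Plasma is taken at 5, 15, 30, 60, 120, 180, 240 and 480 min. Drug is measured by LC/MS/MS after extraction with 0.1% formic acid in acetonitrile. The curve is back-extrapolated to time zero assuming an initial volume of 0.26 L/kg.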

[14] = test system: Mus musculus; experiment: Antiinflammatory activity in po dosed mouse assessed as inhibition of LPS-induced TNFalpha upregulation measured 2 hrs after LPS challenge relative to control; assay type: functional
How it was run: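 Murine sublethal LPS endotoxemia screen. LPS is injected intraperitoneally and serum TNF-α is measured 2 h later as the end point. Compound is given subcutaneously or orally in a vehicle of 0.6% DMSO plus 1% carboxymethylcellulose (final concentrations) in sterile water. Values are % relative to control.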

C-C chemokine receptor type 2 (Homo sapiens), sequence (P41597 whole entry, looked up): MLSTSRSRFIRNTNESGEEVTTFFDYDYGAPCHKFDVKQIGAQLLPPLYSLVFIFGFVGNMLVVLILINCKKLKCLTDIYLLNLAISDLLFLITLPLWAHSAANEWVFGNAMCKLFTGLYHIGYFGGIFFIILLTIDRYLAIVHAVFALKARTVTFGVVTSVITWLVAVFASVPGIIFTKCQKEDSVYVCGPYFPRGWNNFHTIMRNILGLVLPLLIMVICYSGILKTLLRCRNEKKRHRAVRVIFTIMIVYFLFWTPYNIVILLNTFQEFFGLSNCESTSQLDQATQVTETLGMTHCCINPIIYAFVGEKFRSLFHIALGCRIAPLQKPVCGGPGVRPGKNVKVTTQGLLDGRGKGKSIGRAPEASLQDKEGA

inhibition [1]: 96%
inhibition [3]: 100%
inhibition [6]: 56%
AUC(0-t) [9]: 395 ng·h/mL
inhibition [11]: 92.5%
ED50 [12]: 0.9 nM
half-life [13]: 46 min
Structure (SMILES): CCCCCCCCCCC(C)(C)C(=O)N[C@H]1CCCCNC1=O
fold change (FC) [2]: 1.05
fold change (FC) [4]: 1.04
inhibition (INH) [5]: 63%
inhibition (INH) [7]: 66%
inhibition (INH) [8]: 79%
inhibition at 0.001 µM [10]: 71%
inhibition (INH) [14]: 70%
